In ChEMBL document CHEMBL5108018, “Discovery of MDM2-p53 and MDM4-p53 protein-protein interactions small molecule dual inhibitors” (Eur J Med Chem, 2022):
The source made the active and inactive calls. The calls are words filed in the database; no cut-off is given here.

Tests used:
SJSA-1 [1] = assay: Induction of cell cycle arrest in human SJSA-1 cells assessed as accumulation of cells at G0/G1 phase at 15 uM incubated for 96 hrs by RNaseA/PI staining based flow cytometry analysis (reference value: 57.09 %); assay type: functional
SJSA-1 [2] = assay: Induction of apoptosis in human SJSA-1 cells assessed as late apoptotic cells at 22.5 uM incubated for 96 hrs by Annexin V-FITC/7-AAD staining based flow cytometric analysis (reference value: 0.6%); assay type: functional
LNCaP = assay: Antiproliferative activity against human LNCaP cells harboring wild type p53 overexpressing MDM2/4 assessed as inhibition of cell growth incubated for 96 hrs by MTS assay; assay type: functional, cell-based
Summary of the method: (§1)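 MTS viability: cells seeded 1×10^4/well (HCT116), 3×10^3/well (SJSA-1, LNCaP), 5×10^3/well (MCF-7), treated ~24 h after plating with DMSO-stock compounds serially diluted in medium (final DMSO ≤0.1%). Ten or more concentrations over 1–100 µM, duplicates, ≥3 independent runs. Exposure 48 h (HCT116), 72 h (MCF-7), 96 h (SJSA-1, LNCaP). MTS 0.5 mg/mL added for 15–30 min, A490. IC50 from four-parameter variable-slope fit.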

SJSA-1 [3] = assay: Induction of apoptosis in human SJSA-1 cells assessed as viable cells at 15 uM incubated for 96 hrs by Annexin V-FITC/7-AAD staining based flow cytometric analysis (reference value: 99.2%); assay type: functional; conditions: read-out: Activity
SJSA-1 [4] = assay: Induction of apoptosis in human SJSA-1 cells assessed as viable cells at 22.5 uM incubated for 96 hrs by Annexin V-FITC/7-AAD staining based flow cytometric analysis (reference value: 99.2%); assay type: functional; conditions: read-out: Activity
SJSA-1 [5] = assay: Induction of cell cycle arrest in human SJSA-1 cells assessed as accumulation of cells at G2/M phase at 22.5 uM incubated for 96 hrs by RNaseA/PI staining based flow cytometry analysis (reference value: 17.24 %); assay type: functional
HCT-116 = assay: Antiproliferative activity against human HCT-116 cells harboring wild type p53 overexpressing MDM2 assessed as inhibition of cell growth incubated for 48 hrs by MTS assay; assay type: functional, cell-based; conditions: HCT-116, 48 h; summary of the method: as §1
SJSA-1 [6] = assay: Induction of cell cycle arrest in human SJSA-1 cells assessed as accumulation of cells at G0/G1 phase at 22.5 uM incubated for 96 hrs by RNaseA/PI staining based flow cytometry analysis (reference value: 57.09 %); assay type: functional
MCF7 = assay: Antiproliferative activity against human MCF7 cells harboring wild type p53 overexpressing MDM2/4 assessed as inhibition of cell growth incubated for 72 hrs by MTS assay; assay type: functional, cell-based; conditions: MCF7, 72 h; summary of the method: as §1
SJSA-1 [7] = assay: Induction of cell cycle arrest in human SJSA-1 cells assessed as accumulation of cells at G2/M phase at 15 uM incubated for 96 hrs by RNaseA/PI staining based flow cytometry analysis (reference value: 17.24 %); assay type: functional
[8] = Antiproliferative activity against human HCT116-p53-null cells assessed as reduction in cell viability at 20 uM incubated for 48 hrs by MTS assay; assay type: functional
Summary of the method: (§2)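 Single-concentration MTS viability with DMSO vehicle control (final ≤0.1%) run in parallel. HEK293T: 3×10^3 cells/well, 15 µM for 96 h. HCT116 p53(-/-): 20 µM for 48 h. Compound added ~24 h after plating; MTS 0.5 mg/mL in fresh medium for 15–30 min, A490. Mean ± SD of three independent experiments, one-way ANOVA with Bonferroni test.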

SJSA-1 [9] = assay: Induction of cell cycle arrest in human SJSA-1 cells assessed as accumulation of cells at S phase at 22.5 uM incubated for 96 hrs by RNaseA/PI staining based flow cytometry analysis (reference value: 25.88 %); assay type: functional
SJSA-1 [10] = assay: Antiproliferative activity against human SJSA-1 cells harboring wild type p53 overexpressing MDM2/4 assessed as inhibition of cell growth incubated for 96 hrs by MTS assay; assay type: functional, cell-based; conditions: SJSA-1, 96 h; summary of the method: as §1
HEK-293T [11] = assay: Cytotoxicity against HEK293T cells assessed as reduction in cell viability at 15 uM incubated for 96 hrs by MTS assay relative to control; assay type: toxicity, cell-based; conditions: human; summary of the method: as §2
SJSA-1 [12] = assay: Induction of cell cycle arrest in human SJSA-1 cells assessed as accumulation of cells at S phase at 15 uM incubated for 96 hrs by RNaseA/PI staining based flow cytometry analysis (reference value: 25.88 %); assay type: functional
SJSA-1 [13] = assay: Induction of cell death in human SJSA-1 cells assessed as reduction in cell growth at 1.5 times IC50 incubated for 96 hrs by bright field microscopic analysis; assay type: functional, cell-based
Summary of the method: (§3)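 Brightfield microscopy of SJSA-1 cell morphology after 96 h with DMSO vehicle or compound.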

SJSA-1 [14] = assay: Induction of apoptosis in human SJSA-1 cells assessed as early apoptotic cells at 22.5 uM incubated for 96 hrs by Annexin V-FITC/7-AAD staining based flow cytometric analysis (reference value: 0.3%); assay type: functional
[15] = target: Tumour suppressor protein p53/Mdm4 (Homo sapiens, UniProt O15151+P04637); assay: Inhibition of MDM4/p53 interaction in human SH-SY5Y cells preincubated for 10 mins under shaking condition and measured after 1.5 hrs by immuno-enzymatic assay; assay type: cell-based
Sequence of Tumour suppressor protein p53/Mdm4 (P04637 whole entry): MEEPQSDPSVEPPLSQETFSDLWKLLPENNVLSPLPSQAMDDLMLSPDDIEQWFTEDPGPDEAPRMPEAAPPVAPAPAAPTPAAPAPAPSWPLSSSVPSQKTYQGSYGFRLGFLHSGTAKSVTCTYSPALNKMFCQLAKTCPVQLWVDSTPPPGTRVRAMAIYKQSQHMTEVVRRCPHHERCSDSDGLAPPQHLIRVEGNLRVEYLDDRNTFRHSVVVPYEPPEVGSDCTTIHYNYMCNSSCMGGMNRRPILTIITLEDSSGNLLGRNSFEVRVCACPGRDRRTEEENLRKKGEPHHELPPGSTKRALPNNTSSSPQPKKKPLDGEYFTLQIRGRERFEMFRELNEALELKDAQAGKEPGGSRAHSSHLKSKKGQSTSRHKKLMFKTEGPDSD
Sequence of Tumour suppressor protein p53/Mdm4 (O15151 whole entry): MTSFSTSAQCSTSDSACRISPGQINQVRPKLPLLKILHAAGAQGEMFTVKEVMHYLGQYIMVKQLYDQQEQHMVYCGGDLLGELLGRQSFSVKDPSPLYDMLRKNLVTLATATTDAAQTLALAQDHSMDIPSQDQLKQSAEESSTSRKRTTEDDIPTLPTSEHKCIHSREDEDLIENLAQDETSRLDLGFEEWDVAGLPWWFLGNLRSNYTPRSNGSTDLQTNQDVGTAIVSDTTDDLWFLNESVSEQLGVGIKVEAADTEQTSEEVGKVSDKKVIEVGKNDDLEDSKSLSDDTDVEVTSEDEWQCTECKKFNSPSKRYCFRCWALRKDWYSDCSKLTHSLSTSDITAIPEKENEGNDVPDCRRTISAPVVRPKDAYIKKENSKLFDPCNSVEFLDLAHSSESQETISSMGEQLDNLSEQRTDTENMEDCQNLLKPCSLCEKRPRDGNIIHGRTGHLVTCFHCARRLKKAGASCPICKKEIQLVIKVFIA

[16] = target: Tumour suppressor p53/oncoprotein Mdm2 (Homo sapiens, UniProt P04637+Q00987); assay: Inhibition of MDM2/p53 interaction in human U-87 MG cells preincubated for 10 mins under shaking condition and measured after 1.5 hrs by immuno-enzymatic assay; assay type: cell-based
Sequence of Tumour suppressor p53/oncoprotein Mdm2 (P04637 whole entry): as the sequence (P04637 whole entry) above
Sequence of Tumour suppressor p53/oncoprotein Mdm2 (Q00987 whole entry): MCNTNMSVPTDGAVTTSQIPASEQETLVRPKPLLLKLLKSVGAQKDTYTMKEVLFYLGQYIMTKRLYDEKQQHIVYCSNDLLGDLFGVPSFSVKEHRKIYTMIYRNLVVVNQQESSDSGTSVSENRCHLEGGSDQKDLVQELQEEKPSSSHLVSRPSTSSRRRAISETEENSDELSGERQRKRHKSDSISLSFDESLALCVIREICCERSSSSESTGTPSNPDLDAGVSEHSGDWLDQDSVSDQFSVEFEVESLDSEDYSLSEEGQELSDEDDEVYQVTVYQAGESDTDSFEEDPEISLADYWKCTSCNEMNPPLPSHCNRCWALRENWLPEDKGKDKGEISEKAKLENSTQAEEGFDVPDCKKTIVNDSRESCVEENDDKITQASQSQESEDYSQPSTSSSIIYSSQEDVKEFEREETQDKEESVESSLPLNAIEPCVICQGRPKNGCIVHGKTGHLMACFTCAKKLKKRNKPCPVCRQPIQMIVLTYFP

SJSA-1 [17] = assay: Induction of apoptosis in human SJSA-1 cells assessed as viable cells at 15 uM incubated for 96 hrs by Annexin V-FITC/7-AAD staining based flow cytometric analysis (reference value: 94.3%); assay type: functional; conditions: read-out: Activity
SJSA-1 [18] = assay: Induction of cell cycle arrest in human SJSA-1 cells assessed as accumulation of cells at S phase at 10 uM incubated for 96 hrs by RNaseA/PI staining based flow cytometry analysis (reference value: 30.25 %); assay type: functional
SJSA-1 [19] = assay: Induction of cell cycle arrest in human SJSA-1 cells assessed as accumulation of cells at S phase at 15 uM incubated for 96 hrs by RNaseA/PI staining based flow cytometry analysis (reference value: 30.25 %); assay type: functional
SJSA-1 [20] = assay: Induction of apoptosis in human SJSA-1 cells assessed as late apoptotic cells at 10 uM incubated for 96 hrs by Annexin V-FITC/7-AAD staining based flow cytometric analysis (reference value: 3.7%); assay type: functional
SJSA-1 [21] = assay: Induction of cell cycle arrest in human SJSA-1 cells assessed as accumulation of cells at G0/G1 phase at 15 uM incubated for 96 hrs by RNaseA/PI staining based flow cytometry analysis (reference value: 50.93 %); assay type: functional
SJSA-1 [22] = assay: Induction of apoptosis in human SJSA-1 cells assessed as early apoptotic cells at 15 uM incubated for 96 hrs by Annexin V-FITC/7-AAD staining based flow cytometric analysis (reference value: 1.9%); assay type: functional
SJSA-1 [23] = assay: Induction of apoptosis in human SJSA-1 cells assessed as late apoptotic cells at 15 uM incubated for 96 hrs by Annexin V-FITC/7-AAD staining based flow cytometric analysis (reference value: 3.7%); assay type: functional
SJSA-1 [24] = assay: Induction of cell cycle arrest in human SJSA-1 cells assessed as accumulation of cells at G0/G1 phase at 10 uM incubated for 96 hrs by RNaseA/PI staining based flow cytometry analysis (reference value: 50.93 %); assay type: functional
SJSA-1 [25] = assay: Induction of apoptosis in human SJSA-1 cells assessed as early apoptotic cells at 10 uM incubated for 96 hrs by Annexin V-FITC/7-AAD staining based flow cytometric analysis (reference value: 1.9%); assay type: functional
SJSA-1 [26] = assay: Induction of cell cycle arrest in human SJSA-1 cells assessed as accumulation of cells at G2/M phase at 15 uM incubated for 96 hrs by RNaseA/PI staining based flow cytometry analysis (reference value: 18.82 %); assay type: functional
HEK-293T [27] = assay: Cytotoxicity against HEK293T cells assessed as reduction in cell viability at 15 uM incubated for 96 hrs by MTS assay; assay type: toxicity, cell-based; conditions: human; summary of the method: as §2
SJSA-1 [28] = assay: Induction of cell death in human SJSA-1 cells assessed as reduction in cell growth at IC50 incubated for 96 hrs by bright field microscopic analysis; assay type: functional, cell-based; summary of the method: as §3
SJSA-1 [29] = assay: Induction of apoptosis in human SJSA-1 cells assessed as viable cells at 10 uM incubated for 96 hrs by Annexin V-FITC/7-AAD staining based flow cytometric analysis (reference value: 94.3%); assay type: functional; conditions: read-out: Activity
SJSA-1 [30] = assay: Induction of cell death in human SJSA-1 cells assessed as loss of cell volume at 1.5 times IC50 incubated for 96 hrs by bright field microscopic analysis; assay type: functional, cell-based; summary of the method: as §3
SJSA-1 [31] = assay: Induction of cell cycle arrest in human SJSA-1 cells assessed as accumulation of cells at G2/M phase at 10 uM incubated for 96 hrs by RNaseA/PI staining based flow cytometry analysis (reference value: 18.82 %); assay type: functional

CCOC(=O)C1=NN(c2ccc(Cl)cc2)C2(C(=O)Nc3cc(Cl)ccc32)C1c1cccc(Cl)c1F (stereo unspecified)
Activity (SJSA-1 [1]): 67.51%
Activity (SJSA-1 [2]): 4.3%
IC50 (LNCaP): 10.7 µM
viability at 15 µM (SJSA-1 [3]): 98.6%
viability at 22.5 µM (SJSA-1 [4]): 92.7%
Activity (SJSA-1 [5]): 6.67%
IC50 (HCT-116): 18 µM
Activity (SJSA-1 [6]): 82.19%
IC50 (MCF7): 15.6 µM
Activity (SJSA-1 [7]): 11.01%
Activity [8]: 13%
Activity (SJSA-1 [9]): 11.13%
IC50 (SJSA-1 [10]): 15.6 µM
Activity (HEK-293T [11]): 24%
Activity (SJSA-1 [12]): 21.48%
Activity (SJSA-1 [13]): Active
Activity (SJSA-1 [14]): 2.9%

O=C1Nc2ccc(Br)cc2C12C(c1ccccc1)C(c1ccccc1)=NN2c1ccccc1 (stereo unspecified)
IC50 [15]: 0.295 µM
IC50 [16]: 0.144 µM

O=C(NCCc1ccc(O)cc1)C1=NN(c2ccc(Cl)cc2)C2(C(=O)Nc3cc(Cl)ccc32)C1c1cccc(O)c1 (stereo unspecified)
IC50 (HCT-116): 27 µM

O=C(NCCO)C1=NN(c2ccc(Cl)cc2)C2(C(=O)Nc3cc(Cl)ccc32)C1c1cccc(O)c1 (stereo unspecified)
IC50 (HCT-116): > 50 µM

O=C(Nc1cccc(-n2ccc(-c3ccccc3)n2)c1)C1=NN(c2ccc(Cl)cc2)C2(C(=O)Nc3cc(Cl)ccc32)C1c1cccc(O)c1 (stereo unspecified)
viability at 15 µM (SJSA-1 [17]): 65.3%
Activity (SJSA-1 [18]): 16.17%
Activity (SJSA-1 [19]): 4.27%
IC50 (LNCaP): 11.4 µM
Activity (SJSA-1 [20]): 5.2%
Activity (SJSA-1 [21]): 91.82%
Activity (SJSA-1 [22]): 14.4%
IC50 (HCT-116): 18.8 µM
Activity (SJSA-1 [23]): 19.1%
Activity (SJSA-1 [24]): 74.89%
IC50 (MCF7): 9.7 µM
Activity (SJSA-1 [25]): 4.1%
Activity (SJSA-1 [26]): 3.91%
Activity (HEK-293T [27]): Non-Toxic
Activity [8]: 52%
IC50 (SJSA-1 [10]): 10.7 µM
Activity (SJSA-1 [28]): Active
viability at 10 µM (SJSA-1 [29]): 90.5%
Activity (SJSA-1 [30]): Active
Activity (SJSA-1 [31]): 8.94%

CCOC(=O)C1=NN(c2ccc(Cl)cc2)C2(C(=O)Nc3cc(Cl)ccc32)C1c1cccc(O)c1 (stereo unspecified)
IC50 (HCT-116): 33.7 µM

CC(C)(C)N1N=C(C(=O)Nc2ccc(O)cc2)C(c2cccc(Cl)c2F)C12C(=O)Nc1cc(Cl)ccc12 (stereo unspecified)
IC50 (HCT-116): 34.2 µM

CCOC(=O)C1=NN(C(C)(C)C)C2(C(=O)Nc3cc(Cl)ccc32)C1c1cccc(F)c1 (stereo unspecified)
IC50 (HCT-116): 44.8 µM

CCOC(=O)C1=NN(C2CCCCC2)C2(C(=O)Nc3cc(Cl)ccc32)C1c1ccc(F)cc1 (stereo unspecified)
IC50 (HCT-116): 31.7 µM
IC50 (MCF7): 20.2 µM

O=C(O)C1=NN(C2CCCCC2)C2(C(=O)Nc3cc(Cl)ccc32)C1c1cccc(Cl)c1F (stereo unspecified)
IC50 (HCT-116): > 100 µM

O=C(Nc1ccc(O)cc1)C1=NN(c2ccc(Cl)cc2)C2(C(=O)Nc3cc(Cl)ccc32)C1c1cccc(O)c1 (stereo unspecified)
IC50 (HCT-116): 27.2 µM
IC50 (MCF7): 14.3 µM

CCOC(=O)C1=NN(C(C)(C)C)C2(C(=O)Nc3cc(Cl)ccc32)C1c1cccc(Cl)c1F (stereo unspecified)
IC50 (HCT-116): 32.1 µM

O=C(NCC1(O)CCC1)C1=NN(c2ccc(Cl)cc2)C2(C(=O)Nc3cc(Cl)ccc32)C1c1cccc(O)c1 (stereo unspecified)
IC50 (HCT-116): 37.2 µM
